Source: PMC10527432 (Cell, 2023)
Entries after “also recorded” stand apart in the source; their conditions may differ. Read-outs that look alike come from different tables or passages of the source.

Assays:
Aβ1–42 fibrils = Aβ1–42 fibrils (Homo sapiens, UniProt P05067); experiment: [18F]-F0502B saturation binding assay with Aβ PFFs; details: read-out: KD, Aβ fibrils, 1 μM PFFs
Method in brief: (§1)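 PFFs (1 μM) were incubated with [18F]-labelled test compound (5–900 nM) for 1 h at 37 °C in 30 mM Tris-HCl pH 7.4, 0.1% BSA, 0.5% sodium ascorbate. Nonspecific binding was defined with 2 μM unlabeled compound. Samples were filtered, washed twice and counted by scintillation, in duplicate. Kd and Bmax were obtained by nonlinear fit to Y = Bmax*X/(X+Kd).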

α-Syn fibrils = α-Syn fibrils (Homo sapiens, UniProt P37840); experiment: [18F]-F0502B saturation binding assay with α-Syn PFFs; details: read-out: KD, α-Syn fibrils, 1 μM PFFs
Method in brief: as §1

[1] = molecular target: Tau fibrils in AD patients (Homo sapiens, UniProt P10636); experiment: Saturation binding assay with insoluble Tau fraction from AD brain
Method in brief: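 Insoluble Tau was extracted from AD brain in 10 mM Tris-HCl pH 7.4, 0.8 M NaCl, 1 mM EGTA, 10% sucrose. Sequential centrifugations up to 100,000 × g were performed at 4 °C. The pellet was resuspended in 20 mM Tris-HCl pH 7.4, 100 mM NaCl and run over a Superose 6 column.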

Tau fibrils = Tau fibrils (Homo sapiens, UniProt P10636); experiment: [18F]-F0502B saturation binding assay with Tau PFFs; details: read-out: KD, Tau fibrils, 1 μM PFFs
Method in brief: as §1

[2] = molecular target: Aβ fibrils in AD patients (Homo sapiens, UniProt P05067); experiment: Saturation binding assay with insoluble Aβ fraction from AD brain
Method in brief: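 Insoluble Aβ was extracted from AD gray matter by homogenization in 0.32 M sucrose, mesh sieving, and centrifugation in 1 M sucrose. This was followed by collagenase/dispase (2 mg/ml) digestion for 16 h at 37 °C and a discontinuous 1.05–1.8 M sucrose gradient.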

Aβ plaques or NFTs = experiment: Counter-staining of mouse brain sections; details: Tau P301S, 5xFAD, 3xTg mice
Method in brief: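 Cortical slices from 14-month-old 3xTg, 6-month-old Tau P301S and 12-month-old 5xFAD mice were fixed and incubated with primary antibodies for 12 h at 4 °C. Alexa Fluor-conjugated secondary antibodies were applied for 3 h at room temperature, with DAPI (1 μg/ml) nuclear counterstain. Slices were imaged by confocal microscopy.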

[3] = molecular target: α-Syn deposits in mouse brain sections (Homo sapiens, UniProt P37840, A53T); experiment: Staining of mouse brain sections containing α-Syn deposits; details: SN of AAV-α-Syn A53T-injected mice
[4] = system: synthetic α-Syn aggregates and Aβ fibrils; details: cited from earlier work
Tau PFFs = Tau PFFs (Homo sapiens, UniProt P10636); experiment: Fibril binding assay; details: fluorescence; 0.08 μM fibrils, 5 μM compound; regardless of 3R or 4R Tau
Method in brief: (§2)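 In the fluorescence screen, test compound (5 μM) in 50 mM Tris-HCl, 50 mM NaCl, pH 7.4 was added to fibrils or monomers (0.08 μM) in triplicate wells. Fluorescence was read at each compound's own excitation/emission wavelengths. α-Syn fibrils were commercial, dissolved to 1 mg/ml in PBS. Tau PFFs were assembled from 3 mg/mL protein with 12.5 μM heparin for 7 days at 37 °C with shaking; mixed 3R-4R fibrils used 0N3R and 2N4R at 1.5 mg/ml each.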

Aβ PFFs = Aβ PFFs (Homo sapiens, UniProt P05067); experiment: Fibril binding assay; details: fluorescence; 0.08 μM fibrils, 5 μM compound
α-Syn PFFs = α-Syn PFFs (Homo sapiens, UniProt P37840); experiment: Fibril binding assay; details: fluorescence, 0.08 μM fibrils, 5 μM compound
Method in brief: as §2

[5] = system: α-Syn aggregates in primary neurons; experiment: Fluorescence staining of primary neurons containing α-Syn aggregates; type: cell-based, rat; details: AAV-α-Syn + α-Syn PFFs, fluorescence microscopy
Method in brief: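 Primary embryonic rat neurons were cultured at 37 °C in 5% CO2 and infected with AAV-α-Syn at DIV7. At DIV12 they received sonicated α-Syn PFFs at 100 ng/ml final, with monomer as control. Test compound was then added and binding to the intracellular aggregates was assessed by fluorescence microscopy.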

[6] = molecular target: α-Syn deposits in PD/DLB brain homogenates (Homo sapiens, UniProt P37840); type: binding
Method in brief: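 Brain lysates from 4 control and 4 patient cases were normalized for aggregate levels by pS129 western blot. Homogenates (0.2 mg/ml) were incubated with [18F]-labelled test compound (5–900 nM) for 1 h at 37 °C in 50 mM Tris-HCl, 50 mM NaCl, 0.5% sodium ascorbate, pH 7.4. Samples were then filtered, washed twice and counted by scintillation.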

[7] = molecular target: aggregated α-Syn in PD brains (Homo sapiens, UniProt P37840); experiment: In vitro competition assay against [3H]BF-227 in postmortem PD brain tissue; type: binding; details: read-out: Ki against [3H]BF227; postmortem PD brain tissue homogenate
Method in brief: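 Postmortem PD brain homogenate (α-Syn aggregates, no other amyloid) was used at a final 100 μg tissue/mL in PBS/0.1% BSA, pH 7.0. Unlabeled test compound (0.1–1000 nM; 0.25% DMSO final) was combined with [3H]BF-227 solution (~2 nM). 100% inhibition was defined by displacement with 1 μM unlabeled compound. Each concentration was run in triplicate, giving Ki.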

Toxicology test in mice = type: in vivo; details: C57BL/6 mice
[8] = molecular target: aggregated α-Syn in PD/DLB patients (Homo sapiens, UniProt P37840); experiment: Saturation binding assay with insoluble α-Syn fraction from PD/DLB brain
Method in brief: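 Insoluble α-Syn was extracted from frozen PD and DLB brain in 50 mM Tris-HCl pH 7.4, 800 mM NaCl, 10 mM NaF, 5 mM EDTA at 100,000 × g. Pellets were re-extracted with buffer containing 1% Triton X-100, then 1% Triton X-100 plus 30% sucrose. A final 1% sarkosyl step ran overnight, followed by a 100,000 × g spin.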

[9] = In vivo pharmacokinetics study in mice, i.v.; details: i.v. 5 mg/kg
Method in brief: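 Male ICR mice received 5 mg/kg i.v. Test compound was measured in plasma and brain homogenates at successive time points, with 3 mice per time point. Brain/plasma ratios, plasma half-life and clearance were derived; data are mean ± SD.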

Aβ plaques or NFTs in AD = experiment: Counter-staining of AD patient brain sections; set-up: species or system human; details: AD patients
α-Syn aggregates = α-Syn aggregates (Homo sapiens, UniProt P37840, A53T); experiment: Ex vivo staining after i.v. F0502B in AAV-α-Syn A53T mice; set-up: species or system mouse; details: 2 mg/kg i.v., 2 h
Method in brief: (§3)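 Eight-month-old mice received test compound at 2 mg/kg via the tail vein, and brain sections were prepared 2 h later. Sections were stained with anti-Aβ, anti-p-Tau (AT8), anti-p-α-Syn S129 and ThS, and co-localization was assessed. Cortex was examined for 5xFAD, 3xTg and Tau P301S mice. SN was examined for mice given unilateral stereotaxic AAV9-α-Syn A53T into SN at 3 months.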

[10] = system: α-Syn deposits in mouse brain sections; experiment: Staining of mouse brain sections containing α-Syn deposits; details: SNCA transgenic mice treated with rotenone
[11] = molecular target: α-Syn pathology in DLB and MSA patient brain (Homo sapiens, UniProt P37840); experiment: Staining of DLB and MSA patient brain sections; details: DLB and MSA patients
Aβ or Tau aggregates = experiment: Ex vivo staining after i.v. F0502B in 5xFAD, 3xTg, Tau P301S mice; set-up: species or system mouse; details: 2 mg/kg i.v., 2 h
Method in brief: as §3

α-Syn aggregation = details: cited from earlier work
[12] = molecular target: α-Syn aggregates in macaque brain (Homo sapiens, UniProt P37840, A53T); experiment: PET imaging in non-human primate PD models; type: in vivo, rhesus macaques; details: macaques injected with AAV-α-Syn A53T
[13] = system: α-Syn aggregates in macaque brain; experiment: PET imaging in non-human primate PD models; type: in vivo, rhesus macaques; details: control macaques
[14] = molecular target: LBs in human brain sections (Homo sapiens, UniProt P37840); experiment: Autoradiography with human brain slices; type: binding; details: PD versus AD patients; 4 nM tracer
Method in brief: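 Post-mortem human brain slices, stored at −20 °C, were preincubated in PBS + 0.1% BSA (pH 7.4) to reach room temperature. They were then incubated with [18F]-labelled tracer at room temperature for 30 min, rinsed in cold buffer and once in distilled water, and dried. Slices were exposed to imaging plates for 3 h before development.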

Chain of Tau fibrils in AD patients (P10636 623-708 limits assumed): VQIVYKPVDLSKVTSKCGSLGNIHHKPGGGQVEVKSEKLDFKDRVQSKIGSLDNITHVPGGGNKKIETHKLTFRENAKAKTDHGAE
Chain of Aβ fibrils in AD patients (P05067 672-711 limits assumed): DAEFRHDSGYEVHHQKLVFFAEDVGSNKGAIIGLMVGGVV
Chain of Tau PFFs (P10636 1-441 isoform P10636-8): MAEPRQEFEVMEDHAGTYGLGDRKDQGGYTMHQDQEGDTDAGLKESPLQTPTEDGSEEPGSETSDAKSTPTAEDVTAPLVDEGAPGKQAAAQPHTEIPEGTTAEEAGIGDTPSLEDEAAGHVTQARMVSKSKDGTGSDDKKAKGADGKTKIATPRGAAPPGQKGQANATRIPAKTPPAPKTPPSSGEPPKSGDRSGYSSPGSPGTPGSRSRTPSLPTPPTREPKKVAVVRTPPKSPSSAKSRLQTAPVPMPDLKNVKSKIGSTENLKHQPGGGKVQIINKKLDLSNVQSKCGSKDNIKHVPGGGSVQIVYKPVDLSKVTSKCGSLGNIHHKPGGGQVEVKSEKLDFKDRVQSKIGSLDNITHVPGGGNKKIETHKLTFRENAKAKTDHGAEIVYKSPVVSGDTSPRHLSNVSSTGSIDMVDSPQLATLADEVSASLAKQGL
Chain of Tau fibrils (P10636 1-441 isoform P10636-8): as above
Chain of Aβ1–42 fibrils (P05067 672-713 limits assumed): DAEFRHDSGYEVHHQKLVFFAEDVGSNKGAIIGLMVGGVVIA
Chain of Aβ PFFs (P05067 672-713 limits assumed): as above

## Cc1cc2nc(/C=C/c3ccc(O)c(Br)c3)sc2cc1N(C)CCOCCF [[^18F]-F0502B]
Aβ1–42 fibrils
  Kd: 109 nM
α-Syn fibrils
  Kd: 11 nM
[1]; read-out: KD, Tau fibrils in AD patients
  Kd: 151 nM
Tau fibrils
  Kd: 120 nM
[2]; read-out: KD, Aβ fibrils in AD patients
  Kd: 108 nM

## thioflavin-S [ThS, reference compound]
Aβ plaques or NFTs
  staining of Aβ plaques or NFTs in mouse brain sections: stained all of these aggregates
[3]
  staining of α-Syn deposits in mouse brain sections: stained all of these aggregates

## CN(C)c1ncc(/C=C/c2nc3ccc(OCCF)cc3o2)s1 [BF-227]
[4]
  binding to α-Syn aggregates and Aβ fibrils in vitro: binds to both synthetic α-Syn aggregates and Aβ fibrils in vitro

## Cc1cc2nc(/C=C/c3ccc(O)c(Br)c3)sc2cc1N(C)CCOCCF [F0502B]
Tau PFFs
  binding to Tau fibrils: poorly bound
Aβ PFFs
  binding to Aβ fibrils: poorly bound
α-Syn PFFs; counter screening
  binding selectivity toward α-Syn PFFs versus Aβ and Tau PFFs: stronger binding affinity with α-Syn PFFs than with Aβ and Tau PFFs
α-Syn PFFs; ThT positive control
  binding activities toward α-Syn PFFs: specifically bound α-Syn fibrils
[5]
  signals in neurons with α-Syn aggregates: specific association of F0502B with α-Syn aggregates
[6]; read-out: KD for α-Syn deposits in PD brains, PD brains
  Kd: 4.26 to 7.32 nM
[6]; read-out: Kd, DLB brain homogenates, unfractionated human DLB brain homogenates
  Kd: 9.79 nM
[6]; read-out: Kd, PD brain homogenates, unfractionated human PD brain homogenates
  Kd: 4.26 nM
[7]
  Ki: 3.4 nM
Aβ plaques or NFTs
  staining of Aβ plaques or NFTs in mouse brain sections: but not Aβ plaques or NFTs; also recorded: weakly associated with Aβ aggregates
Toxicology test in mice
  effect on complete cell count or liver/renal functions: did not alter complete cell count or liver/renal functions
[8]; read-out: KD, aggregated α-Syn in DLB patients, DLB
  Kd: 6.23 nM
[8]; read-out: KD, aggregated α-Syn in PD patients, PD
  Kd: 3.68 nM
[9]
  Cl rate: approximately 33.6 L/h/kg
  plasma half-life t1/2: 6.9 min
[9]; 1 min
  brain versus plasma (B/P) ratio: 0.106
[9]; 1 h
  brain versus plasma (B/P) ratio: 13.37
Aβ plaques or NFTs in AD
  staining of Aβ plaques or NFTs in AD brains: but not Aβ plaques or NFTs
α-Syn aggregates
  ex vivo staining of α-Syn aggregates after i.v. injection: selectively stains α-Syn aggregates
[3]
  staining of α-Syn deposits in mouse brain sections: specific association of F0502B with α-Syn aggregates
[10]
  staining of α-Syn inclusions: stained the α-Syn inclusions that were positive for p-S129 and 5G4
[11]
  staining of α-Syn pathology in patient brain slides: specific association of F0502B with α-Syn aggregates
Aβ or Tau aggregates
  ex vivo staining of Aβ or Tau aggregates after i.v. injection: not Aβ or Tau aggregates

## Oc1ccc(-c2cc(-c3cccc(Br)c3)n[nH]2)cc1O [anle138c]
α-Syn aggregation
  inhibition of α-Syn aggregation: complete the inhibition of α-Syn aggregation; also recorded: strong inhibition of α-Syn aggregation

## Cc1cc2nc(/C=C/c3ccc(O)c(Br)c3)sc2cc1N(C)CCOCC[18F] [[^18F]-F0502B]
[12]
  PET signal in brain: demonstrable signals in the striatal regions
[13]
  PET signal in brain: devoid of radiotracer retention
[6]; total and nonspecific binding curves, frontal cortex
  specific binding in PD/AD/healthy control tissues: only specific binding with PD tissues but not AD or control tissues
[8]; DLB
  Bmax, aggregated α-Syn in DLB patients: 12.30 fmol/nmol
[8]; PD
  Bmax, aggregated α-Syn in PD patients: 14.95 fmol/nmol
[1]
  Bmax, Tau fibrils in AD patients: 1.14 fmol/nmol
[14]
  autoradiographic binding to human brain sections: selectively associated with LBs in brain sections from PD but not AD patients
[2]
  Bmax, Aβ fibrils in AD patients: 2.34 fmol/nmol
